Assay outcomes from PubChem BioAssay.
This is a sample that favours compounds with a hit; in the whole collection about 2.4% have one here.
Jurkat NFkB inh = inhibitors of the PMA/ionomycin-induced NF-kB reporter in Jurkat cells. PMA/ionomycin-induced NF-kB luciferase reporter, luminescence. inhibition, % at 4 µM. actives 0.53% (n = 330,000). AID 435003; in the data active = inhibition above about 50%
697 NFkB inh = inhibitors of the PMA/ionomycin-induced NF-kB reporter in 697 B cells | AID 435022 | actives 0.33% (n = 330,000) | 697 B-cell NF-kB luciferase reporter, 16 h | inhibition, % at 4 µM; in the data active = inhibition above about 35%
aDG glyco act = alpha-DG glycosylation activation. activation, % at 10 µM. actives 0.22% (n = 360,000). Pro5-aDG cells, alpha-DG glycosylation AlphaScreen (IIH6); 0% Pro5, 100% B10-LARGE cell signal;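 active = activation of at least 8% versus controls, or a plate z-score of at least 8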;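 note: Pro5 are CHO cells carrying HIG-tagged alpha-DG that lacks glycosylation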
NR2E3 ag-1 = agonists of human nuclear receptor NR2E3 | Q9Y5X4 | GST-NR2E3/biotin-RetCOR TR-FRET, 1536-well | inhibition of corepressor binding, % at 4.78 µM | actives 0.12% (n = 320,000) | AID 2300;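 active = percent inhibition above the cutoff of mean plus 3 SD of all tested compounds, set per screening campaign, cut at about 20% in these data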;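 note: 0% = DMSO wells and 100% = biotin wells as full block of FRET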
Target sequence (Q9Y5X4 whole entry, looked up): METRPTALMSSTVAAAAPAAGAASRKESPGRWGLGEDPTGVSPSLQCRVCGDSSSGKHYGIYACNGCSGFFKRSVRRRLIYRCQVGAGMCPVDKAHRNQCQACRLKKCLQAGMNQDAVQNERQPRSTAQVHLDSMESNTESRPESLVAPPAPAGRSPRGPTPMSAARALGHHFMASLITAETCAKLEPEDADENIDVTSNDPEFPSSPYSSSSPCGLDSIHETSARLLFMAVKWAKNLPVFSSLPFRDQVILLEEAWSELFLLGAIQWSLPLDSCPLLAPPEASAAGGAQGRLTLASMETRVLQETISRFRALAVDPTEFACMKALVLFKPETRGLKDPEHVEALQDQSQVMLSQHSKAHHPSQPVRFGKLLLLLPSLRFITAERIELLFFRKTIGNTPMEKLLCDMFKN
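Material: NR2E3–RetCOR corepressor complex | Quantity: 1.35 nM GST-tagged NR2E3 final | Schedule: 5 h at 4 °C | Replication: Singlicate compound wells | Reagent: RetCOR corepressor, biotinylated, 7 nM | Controls: Biotin wells as high control, 0.6% DMSO wells as low control | Signal: TR-FRET, Eu(K)-anti-GST donor, streptavidin-D2 acceptor, ex 340, em 617/671 nm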
NR2E3 ag-2 = agonists of human NR2E3 nuclear receptor. CHO-S Gal4-NCOR/VP16-NR2E3 two-hybrid, luciferase. inhibition of corepressor binding, % at 3.98 µM. actives 0.35% (n = 360,000);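 active = inhibition above the mean of all tested compounds plus 3 SD, cut at about 70% in these data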;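 note: 0% = DMSO with NR2E3 transfected cells and 100% = cells lacking NR2E3 construct; higher means lower luciferase signal from less NR2E3 corepressor binding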
MPTP inh = blocks calcium-induced mitochondrial swelling. actives 1.4% (n = 360,000). inhibition, % at 10 µM. AID 602449. isolated mouse mitochondria, Ca2+ swelling absorbance, 30 min;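 active = inhibition of 50% or more, scaled per plate between neutral and stimulator controls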;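 note: 0% = DMSO wells given calcium and 100% = 1 mM EGTA wells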
MPTP counter = Rhodamine 123 counter-screen of mitochondrial pore hits; AID 624504; inhibition, % at 10 µM; shares compounds with MPTP inh; actives 78% (n = 5,000); isolated mitochondria, membrane potential, Rhodamine 123 fluorescence; in the data active = inhibition above about 22%;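 note: 0% = DMSO vehicle and 100% = positive control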
MPTP swell DR = MPTP inhibition, dose response swelling confirmation; actives 58% (n = 780); IC50, µM; shares compounds with MPTP inh; isolated mitochondria swelling, absorbance; in the data active = IC50 below about 20 µM
MPTP counter DR = active in counter-screen for permeability transition pore inhibitors; isolated mitochondria counterscreen, fluorescence read-out; actives 49% (n = 780); IC50, µM; shares compounds with MPTP inh; in the data active = IC50 below about 80 µM
Numbers without * were called inactive.

How did CCCCCC1NC(=O)NC1CCCCCC(=O)O (stereo unspecified) do in these assays?
Jurkat NFkB inh: 5.7; 697 NFkB inh: -0.1; aDG glyco act: -0.2; NR2E3 ag-1: 2.5; NR2E3 ag-2: -13.0; MPTP inh: 0.5

How did OCCN1CCN(C2Cc3cc(Cl)ccc3Sc3ccc(Cl)cc32)CC1 (stereo unspecified) (tested in a mixture with another compound) do in these assays?
Jurkat NFkB inh: 4.8; 697 NFkB inh: -1.4; aDG glyco act: 1.5; NR2E3 ag-1: -0.9; NR2E3 ag-2: -6.0; MPTP inh: 84.5*; MPTP counter: -11.3

Results for O=C(NC(c1ccc(Cl)cc1)c1cccnc1)C1CCN(CCOc2ccc(Cl)cc2Cl)CC1 (stereo unspecified) ?
aDG glyco act: 0.5; NR2E3 ag-2: 20.2; MPTP inh: 0.9

What do the screens show for `CCC(CC)C(=O)Nc1cccc(S(=O)(=O)c2cccc(NC(=O)C(CC)CC)c2)c1`?
Jurkat NFkB inh: -12.6; 697 NFkB inh: -51.6; aDG glyco act: 0.2; NR2E3 ag-1: 3.0; NR2E3 ag-2: 13.3; MPTP inh: 58.3*; MPTP counter: 36.0*

What do the screens show for `C/C(=N\OC(=O)Nc1ccc(Cl)cc1)c1ncc(C(F)(F)F)cc1N1CCOCC1`?
Jurkat NFkB inh: 0.5; 697 NFkB inh: 3.8; aDG glyco act: 0.0; NR2E3 ag-1: 0.5; NR2E3 ag-2: -37.4; MPTP inh: 98.6*; MPTP counter: 93.6*

Results for S=C(NNc1ccnc2cc(Cl)ccc12)Nc1ccccc1Cl ?
Jurkat NFkB inh: 1.9; 697 NFkB inh: -51.4; aDG glyco act: 5.8; NR2E3 ag-1: -3.0; NR2E3 ag-2: -19.6; MPTP inh: 98.3*; MPTP counter: 77.4*

What do the screens show for `S=C(Nc1ccc(Cl)c(Cl)c1)NC1CCCCC1`?
Jurkat NFkB inh: -15.5; 697 NFkB inh: -8.6; aDG glyco act: 0.9; NR2E3 ag-1: -3.7; NR2E3 ag-2: 18.1; MPTP inh: 96.4*; MPTP counter: 75.2*

How did Cc1ccc(S(=O)(=O)CCC(=O)OCc2nnc(-c3ccc([N+](=O)[O-])cc3)o2)cc1 do in these assays?
aDG glyco act: -0.2; NR2E3 ag-2: -7.2; MPTP inh: -0.9

How did CCCCCCCCN1C(=O)[C@H](CC(=O)N2CCCC2)C[C@@]2(C(=O)OC)CC(C)(C)CC=C12 do in these assays?
aDG glyco act: 0.1; MPTP inh: -1.3

What do the screens show for `Cc1cc(SCC(=O)N/N=C/c2ccc(O)c(O)c2O)c(C)cc1Br`?
Jurkat NFkB inh: 11.5; 697 NFkB inh: -27.6; aDG glyco act: 1.2; NR2E3 ag-1: -2.0; NR2E3 ag-2: -18.9; MPTP inh: 91.9*; MPTP counter: 56.8*

Results for NC(=O)COc1c(-c2ccc(Br)o2)oc2ccccc2c1=O ?
Jurkat NFkB inh: 5.2; 697 NFkB inh: 18.1; aDG glyco act: -0.1; NR2E3 ag-1: -0.8; NR2E3 ag-2: -28.0; MPTP inh: 0.3

Results for CC/C(=C(\c1ccc(O)cc1)c1ccc(OCCN(C)C)cc1)c1ccccc1 ?
Jurkat NFkB inh: 10.3; 697 NFkB inh: -10.2; aDG glyco act: 2.8; NR2E3 ag-1: 4.0; NR2E3 ag-2: -14.4; MPTP inh: 102.8*; MPTP counter: -11.3

Results for CSc1nc(Oc2ccc3ccccc3c2)c2ccccc2n1 ?
Jurkat NFkB inh: 29.8; 697 NFkB inh: -11.2; aDG glyco act: 0.2; NR2E3 ag-1: 1.3; NR2E3 ag-2: -2.1; MPTP inh: 80.2*; MPTP counter: 5.3; MPTP swell DR: 9.44*; MPTP counter DR: >80

What do the screens show for `COc1ccccc1NS(=O)(=O)c1ccc2c(c1)NC(=O)C(C)S2` (stereo unspecified)?
Jurkat NFkB inh: 4.6; 697 NFkB inh: -35.4; aDG glyco act: 0.2; NR2E3 ag-1: -0.8; NR2E3 ag-2: 14.4; MPTP inh: -0.4

Results for C/C(=N\NC(=S)NCC(C)(C)C)c1cc(F)cc(F)c1O ?
Jurkat NFkB inh: -6.6; 697 NFkB inh: -29.3; aDG glyco act: -0.1; NR2E3 ag-1: -0.1; NR2E3 ag-2: 28.4; MPTP inh: 85.1*; MPTP counter: 73.2*

What do the screens show for `CCCCCCCCNC(C)C(O)c1ccc(SC(C)C)cc1` (stereo unspecified)?
Jurkat NFkB inh: 8.9; 697 NFkB inh: 3.4; aDG glyco act: 2.7; NR2E3 ag-1: 1.4; NR2E3 ag-2: 34.2; MPTP inh: 85.9*; MPTP counter: 11.1

What do the screens show for `CS(=O)(=O)c1ccc2nc(NC(=O)Nc3ccc(Cl)c(Cl)c3)sc2c1`?
Jurkat NFkB inh: -7.4; 697 NFkB inh: 3.3; aDG glyco act: -0.1; NR2E3 ag-1: 7.9; NR2E3 ag-2: -15.6; MPTP inh: 95.4*; MPTP counter: 70.8*

Results for COc1ccc(-c2nn(C)c(=O)c3ccccc23)cc1CNS(C)(=O)=O ?
Jurkat NFkB inh: -0.6; 697 NFkB inh: 29.2; aDG glyco act: -0.2; NR2E3 ag-1: -0.7; NR2E3 ag-2: -2.8; MPTP inh: 13.7

What do the screens show for `O=C(Nc1ccc(F)cc1)Nc1nnc(COc2ccccc2F)s1`?
Jurkat NFkB inh: -6.4; 697 NFkB inh: -6.3; aDG glyco act: 0.6; NR2E3 ag-1: -1.5; NR2E3 ag-2: -16.8; MPTP inh: 83.0*; MPTP counter: 82.9*

How did CC(C)OC(=O)NC(C)(C)COC(=O)Nc1cccc(Cl)c1 do in these assays?
Jurkat NFkB inh: -15.5; 697 NFkB inh: -34.5; aDG glyco act: 0.1; NR2E3 ag-1: 0.5; NR2E3 ag-2: 10.1; MPTP inh: 81.7*; MPTP counter: 96.4*

What do the screens show for `CCCCn1c(SCC(=O)c2ccc(O)c(O)c2)nc2ccsc2c1=O`?
Jurkat NFkB inh: 3.7; 697 NFkB inh: -37.1; aDG glyco act: -0.1; NR2E3 ag-1: -2.3; NR2E3 ag-2: 4.8; MPTP inh: 51.5*; MPTP counter: 29.6*

Results for O=C(Nc1ccc(Cl)cc1)Nc1cccnc1 ?
Jurkat NFkB inh: -47.3; 697 NFkB inh: -38.5; aDG glyco act: -0.2; NR2E3 ag-1: -2.8; NR2E3 ag-2: -43.5; MPTP inh: 63.6*; MPTP counter: 82.7*

What do the screens show for `NC(=O)C1CCN(c2nc(-c3ccccc3C(F)(F)F)cs2)CC1`?
Jurkat NFkB inh: 9.3; 697 NFkB inh: -111.5; aDG glyco act: -0.1; NR2E3 ag-2: -128.4; MPTP inh: 1.8
